Reference: ChEMBL document CHEMBL3616442, “Unconventional Knoevenagel-type indoles: Synthesis and cell-based studies for the identification of pro-apoptotic agents” (Eur J Med Chem, 2015)

Columns and labels:
K562 = assay: Induction of cell cycle arrest in human K562 cells assessed as accumulation at G2/M phase after 24 hrs by propidium iodide staining based flow cytometric analysis; assay type: functional
Procedure, shortened: (§1)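 Propidium iodide/RNase A flow cytometry of ethanol-fixed cells, 10,000 gated events at 488 nm; G2/M fraction measured after 18 h treatment (HL-60, MCF-7) or 24 h (K562); mean ± S.E.M. of three independent experiments.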

MCF7 = assay: Induction of cell cycle arrest in human MCF7 cells assessed as accumulation at G2/M phase after 18 hrs by propidium iodide staining based flow cytometric analysis; assay type: functional; procedure, shortened: as §1

`COc1ccc(-c2[nH]c3ccccc3c2/C=C(\C#N)S(=O)(=O)c2ccccc2)cc1` was tested, and the Activity (K562) was 42.4% and the Activity (MCF7) was 40.4%.
